From ChEMBL document CHEMBL1147426, “Thiazoles and thiopyridines: novel series of high affinity h5HT(7) ligands” (Bioorg Med Chem Lett, 2004)

Columns and labels:
Assay type in all cases: cell-based
[1] = target: T1, 5-hydroxytryptamine receptor 1A (Homo sapiens, UniProt P08908); experiment: Binding affinity towards human 5-hydroxytryptamine 1A receptor by the displacement of [3H]5-HT radioligand from the cloned receptor expressed in HeLa cells
T1 sequence (P08908 whole entry): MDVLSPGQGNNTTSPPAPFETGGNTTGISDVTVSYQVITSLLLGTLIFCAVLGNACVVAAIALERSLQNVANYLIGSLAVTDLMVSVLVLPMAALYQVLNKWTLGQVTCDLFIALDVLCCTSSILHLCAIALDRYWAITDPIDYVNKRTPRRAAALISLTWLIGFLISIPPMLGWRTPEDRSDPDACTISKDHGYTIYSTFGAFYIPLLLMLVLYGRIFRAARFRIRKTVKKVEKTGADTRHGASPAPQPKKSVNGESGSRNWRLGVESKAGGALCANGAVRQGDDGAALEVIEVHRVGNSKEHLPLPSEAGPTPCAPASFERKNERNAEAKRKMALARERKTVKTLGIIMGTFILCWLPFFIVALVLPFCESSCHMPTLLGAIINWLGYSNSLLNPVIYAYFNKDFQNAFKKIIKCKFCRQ
Procedure, shortened: (§1)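 Affinities are given as the geometric mean of 3–6 independent determinations; some values rest on only 2 determinations.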

[2] = target: 5-hydroxytryptamine receptor 2A (Homo sapiens, UniProt P28223); experiment: Binding affinity towards human 5-hydroxytryptamine 2A receptor by the displacement of [3H]ketanserin radioligand from the cloned receptor expressed in CHO cells; procedure, shortened: as §1
[3] = target: 5-hydroxytryptamine receptor 7 (Homo sapiens, UniProt P34969); experiment: Binding affinity towards human 5-hydroxytryptamine 7 receptor by the displacement of [3H]-5-HT radioligand from the cloned receptor expressed in CHO cells
D(2) dopamine receptor = D(2) dopamine receptor (Homo sapiens, UniProt P14416); experiment: Binding affinity towards human dopamine receptor D2 by the displacement of [3H]spiperone radioligand from the cloned receptor expressed in CHO cells; procedure, shortened: as §1
Sequence of D(2) dopamine receptor (P14416 whole entry): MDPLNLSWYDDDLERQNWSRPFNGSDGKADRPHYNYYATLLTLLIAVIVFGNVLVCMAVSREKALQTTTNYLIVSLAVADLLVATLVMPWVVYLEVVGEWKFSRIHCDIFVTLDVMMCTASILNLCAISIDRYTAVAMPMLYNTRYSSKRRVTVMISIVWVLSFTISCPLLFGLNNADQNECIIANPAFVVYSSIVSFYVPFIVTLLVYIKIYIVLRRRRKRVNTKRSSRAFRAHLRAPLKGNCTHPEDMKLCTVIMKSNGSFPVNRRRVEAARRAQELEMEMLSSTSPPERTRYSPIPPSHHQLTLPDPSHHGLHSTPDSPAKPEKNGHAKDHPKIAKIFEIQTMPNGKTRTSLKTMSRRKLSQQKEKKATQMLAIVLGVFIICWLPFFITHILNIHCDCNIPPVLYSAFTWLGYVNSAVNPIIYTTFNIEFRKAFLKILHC

Sequence of 5-hydroxytryptamine receptor 7 (P34969 whole entry): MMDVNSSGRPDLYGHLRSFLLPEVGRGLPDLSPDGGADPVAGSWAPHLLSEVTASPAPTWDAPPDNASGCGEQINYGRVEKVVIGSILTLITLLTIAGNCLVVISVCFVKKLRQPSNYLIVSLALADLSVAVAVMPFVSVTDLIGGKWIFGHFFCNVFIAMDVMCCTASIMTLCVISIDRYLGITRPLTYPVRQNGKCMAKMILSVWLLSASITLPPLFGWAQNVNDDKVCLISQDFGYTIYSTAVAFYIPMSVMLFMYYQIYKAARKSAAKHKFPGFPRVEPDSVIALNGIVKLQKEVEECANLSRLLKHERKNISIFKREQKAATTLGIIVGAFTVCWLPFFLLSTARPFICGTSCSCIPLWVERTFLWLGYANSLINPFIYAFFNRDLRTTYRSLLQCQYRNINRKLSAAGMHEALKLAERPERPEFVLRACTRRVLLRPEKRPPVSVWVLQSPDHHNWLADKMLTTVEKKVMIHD
Sequence of 5-hydroxytryptamine receptor 2A (P28223 whole entry): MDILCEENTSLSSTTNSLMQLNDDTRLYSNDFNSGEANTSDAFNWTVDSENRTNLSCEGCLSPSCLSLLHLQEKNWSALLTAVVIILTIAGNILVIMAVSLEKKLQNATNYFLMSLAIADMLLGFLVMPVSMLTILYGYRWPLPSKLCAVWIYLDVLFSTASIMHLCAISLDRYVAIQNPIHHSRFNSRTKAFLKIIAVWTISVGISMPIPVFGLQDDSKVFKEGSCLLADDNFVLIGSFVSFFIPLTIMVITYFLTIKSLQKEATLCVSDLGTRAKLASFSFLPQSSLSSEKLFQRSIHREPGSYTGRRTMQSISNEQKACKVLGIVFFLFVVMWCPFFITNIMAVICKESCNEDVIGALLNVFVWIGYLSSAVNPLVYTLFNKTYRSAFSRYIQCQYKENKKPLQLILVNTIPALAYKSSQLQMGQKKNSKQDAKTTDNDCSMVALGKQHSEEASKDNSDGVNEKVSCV

Molecule `CN(C)CCSc1cccc(Br)n1` has a Ki [1] of 37 nM, a Ki [2] of 270 nM and a Ki [3] of 4.1 nM. For the same molecule, the Ki (D(2) dopamine receptor) was 870 nM.
`CN(C)CCSc1nnc(-c2ccccc2)o1` showed a Ki [3] of over 4000 nM.
`CN(C)CCSc1cccc(C2CCCCC2)n1` was tested, and the Ki [1] was 8.7 nM, the Ki [2] was 230 nM and the Ki [3] was 0.7 nM. The Ki (D(2) dopamine receptor) was 1300 nM.
`CN(C)CCSc1cccc(C2(O)CCCCC2)n1` gave a Ki [1] of 41 nM, a Ki [2] of 480 nM and a Ki [3] of 7.2 nM. The Ki (D(2) dopamine receptor) was over 1000 nM.
`CN(C)CCSc1n[nH]c(-c2ccccc2)n1` was tested, and the Ki [3] was 1200 nM.
`Cc1sc(SCCN(C)C)nc1-c1ccccc1` showed a Ki [3] of 170 nM.
With `CN(C)CCSc1nccs1` the Ki [3] was 6800 nM.
Molecule `CN(C)CCSc1nc(C(C)(C)C)cs1` has a Ki [1] of 2200 nM, a Ki [2] of 1200 nM and a Ki [3] of 22 nM. The Ki (D(2) dopamine receptor) was over 1000 nM.
With `CN(C)CCSc1cccc(-c2ccccc2)n1` the Ki (D(2) dopamine receptor) was 450 nM.
Work on `CN(C)CCSc1nc2ccccc2s1` yielded a Ki [1] of 830 nM, a Ki [2] of 1000 nM and a Ki [3] of 84 nM. The Ki (D(2) dopamine receptor) was over 1000 nM.
For `CN(C)CCSc1ccnc(-c2ccccc2)c1`, the Ki [1] was 1200 nM and the Ki [3] was 100 nM.
With `CN(C)CCSc1nc(-c2ccccc2)cs1` the Ki [1] was 210 nM, the Ki [2] was 640 nM and the Ki [3] was 12 nM. The Ki (D(2) dopamine receptor) was over 1000 nM.
With `CN(C)CCSc1nc(-c2ccncc2)cs1` the Ki [1] was 90 nM, the Ki [2] was over 200 nM and the Ki [3] was 27 nM. The Ki (D(2) dopamine receptor) was 130 nM.
Work on `CN(C)CCSc1ncc(-c2ccccc2)s1` yielded a Ki [3] of 3200 nM.
